Data from ChEMBL document CHEMBL4304781, “Development of Highly Selective Pyrimidine-Based Aldosterone Synthase (CYP11B2) Inhibitors” (ACS Med Chem Lett, 2019).
In brackets after ≈: the same amount, converted by molar mass.

What was measured:
Homo sapiens [1] = species on record: Homo sapiens; test: Selectivity index, ratio of IC50 for human recombinant CYP11B1 to IC50 for human recombinant CYP11B2
Outline: (§1)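 Recombinant human CYP11B2 or CYP11B1. Substrate and product steroids both monitored by HPLC-MS. Selectivity taken as CYP11B1 IC50 / CYP11B2 IC50.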

[2] = target: T1, Cytochrome P450 11B1, mitochondrial (Homo sapiens, UniProt P15538); test: Inhibition of human recombinant CYP11B1 using deoxycortisol as substrate incubated for 60 mins by cell-based HPLC analysis; type: ADME; outline: as §1
T1 sequence (P15538 whole entry): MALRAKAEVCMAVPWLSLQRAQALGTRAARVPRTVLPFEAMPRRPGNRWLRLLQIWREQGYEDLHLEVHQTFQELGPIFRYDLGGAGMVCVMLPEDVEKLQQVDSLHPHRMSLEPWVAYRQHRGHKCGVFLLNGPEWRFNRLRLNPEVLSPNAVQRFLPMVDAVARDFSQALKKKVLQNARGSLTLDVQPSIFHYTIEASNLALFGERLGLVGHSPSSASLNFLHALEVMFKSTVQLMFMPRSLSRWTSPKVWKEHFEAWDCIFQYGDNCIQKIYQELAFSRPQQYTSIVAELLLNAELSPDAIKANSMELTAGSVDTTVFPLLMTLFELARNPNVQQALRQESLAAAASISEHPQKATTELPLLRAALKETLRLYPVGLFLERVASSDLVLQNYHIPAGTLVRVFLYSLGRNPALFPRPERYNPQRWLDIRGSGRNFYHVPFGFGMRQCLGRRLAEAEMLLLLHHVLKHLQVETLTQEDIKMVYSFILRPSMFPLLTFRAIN

[3] = target: T2, Cytochrome P450 11B2, mitochondrial (Homo sapiens, UniProt P19099); test: Inhibition of human recombinant CYP11B2 using deoxycorticosterone as substrate incubated for 90 mins by cell-based HPLC analysis; outline: as §1
T2 sequence (P19099 whole entry): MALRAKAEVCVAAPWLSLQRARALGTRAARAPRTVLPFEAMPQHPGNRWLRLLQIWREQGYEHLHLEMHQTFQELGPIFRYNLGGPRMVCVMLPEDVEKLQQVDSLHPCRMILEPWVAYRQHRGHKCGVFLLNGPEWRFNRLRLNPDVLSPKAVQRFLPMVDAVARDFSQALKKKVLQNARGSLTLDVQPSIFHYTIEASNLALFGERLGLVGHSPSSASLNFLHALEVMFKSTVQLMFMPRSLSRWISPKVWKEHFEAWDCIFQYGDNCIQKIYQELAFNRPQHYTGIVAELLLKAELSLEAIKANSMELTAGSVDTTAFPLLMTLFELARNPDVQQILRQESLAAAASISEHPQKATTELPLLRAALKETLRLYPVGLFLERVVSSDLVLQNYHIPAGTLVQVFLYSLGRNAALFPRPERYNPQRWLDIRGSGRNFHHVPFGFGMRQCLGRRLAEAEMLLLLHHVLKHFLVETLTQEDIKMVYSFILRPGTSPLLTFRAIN

[4] = Stability in cynomolgus monkey liver microsomes assessed as parent compound remaining at 1 uM measured after 65 mins by LC/MS-MS analysis; type: ADME, Macaca fascicularis, Microsome; details: read-out: Stability
Outline: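 Parent compound percentage remaining after 65 min incubation with cynomolgus monkey liver microsomes.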

[5] = Tmax in cynomolgus monkey at 1 mg/kg, po measured after 24 or 72 hrs; type: ADME, organism-based, Macaca fascicularis; details: in vivo
Outline: (§2)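 Male cynomolgus monkeys dosed orally at 1 mg/kg in 0.5% CMC, 0.1% Tween-80, 1% DMSO. Plasma drug concentrations followed out to 24 or 72 h. Cmax, Tmax, AUC0-24 and t1/2 derived from plasma levels.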

[6] = AUC (0 to 24 hrs) in cynomolgus monkey at 1 mg/kg, po measured after 24 or 72 hrs; type: ADME, organism-based, Macaca fascicularis; set-up: time < 24 hr, dose 1 mg/kg, route oral; details: in vivo; outline: as §2
[7] = Thermodynamic solubility in phosphate free buffer pH 7.4 incubated for 24 hrs by HPLC/LCMS-MS based shake flask method; type: physicochemical; details: read-out: Therm_solubility
[8] = Half life in cynomolgus monkey at 1 mg/kg, po measured after 24 or 72 hrs; type: ADME, organism-based, Macaca fascicularis; details: in vivo; outline: as §2
[9] = Cmax in cynomolgus monkey at 1 mg/kg, po measured after 24 or 72 hrs; type: ADME, organism-based, Macaca fascicularis; set-up: dose 1 mg/kg, route oral; details: in vivo; outline: as §2
Homo sapiens [10] = species on record: Homo sapiens; test: Selectivity index, ratio of IC50 for CYP17 (unknown origin) to IC50 for human recombinant CYP11B2
Homo sapiens [11] = species on record: Homo sapiens; test: Selectivity index, ratio of IC50 for CYP19 (unknown origin) to IC50 for human recombinant CYP11B2
Homo sapiens [12] = species on record: Homo sapiens; test: Selectivity index, ratio of IC50 for CYP2D6 (unknown origin) to IC50 for human recombinant CYP11B2
[13] = Fraction unbound in cynomolgus monkey plasma incubated for 6 hrs by HPLC-MS/MS analysis; type: ADME, cell-free, Macaca fascicularis
Homo sapiens [14] = species on record: Homo sapiens; test: Selectivity index, ratio of IC50 for CYP2C9 (unknown origin) to IC50 for human recombinant CYP11B2
[15] = Inhibition of cynomolgus monkey CYP11B1; type: ADME, Macaca fascicularis
Cynomolgus monkey [16] = test: In vivo inhibition of CYP11B2 in cynomolgus monkey assessed as reduction in ACTH-induced plasma aldosterone AUC at 1 mg/kg, po administered 10 mins prior to ACTH stimulation for 7 days relative to control; type: functional; details: Macaca fascicularis
Outline: (§3)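 Conscious male cynomolgus monkeys. Day 1: vehicle, then ACTH challenge to drive adrenal steroidogenesis. Repeated after 7-day recovery with oral compound at 0.2, 1 and 3 mg/kg given 10 min before ACTH. Plasma aldosterone, cortisol, DOC and 11-deoxycortisol measured and AUCs calculated. Day 8 change expressed against each animal's own day 1 steroid AUC.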

Macaca fascicularis = species on record: Macaca fascicularis; test: Selectivity index, ratio of IC50 for cynomolgus monkey CYP11B1 to IC50 for cynomolgus monkey CYP11B2
Cynomolgus monkey [17] = test: In vivo inhibition of CYP11B2 in cynomolgus monkey assessed as reduction in ACTH-induced plasma aldosterone AUC administered orally 10 mins prior to ACTH stimulation for 7 days; type: functional, organism-based; details: Macaca fascicularis; outline: as §3
[18] = Inhibition of cynomolgus monkey CYP11B2; set-up: species or system Macaca fascicularis
Cynomolgus monkey [19] = test: In vivo inhibition of CYP11B2 in cynomolgus monkey assessed as reduction in ACTH-induced plasma aldosterone AUC at 0.2 mg/kg, po administered 10 mins prior to ACTH stimulation for 7 days relative to control; type: functional; details: Macaca fascicularis; outline: as §3
Cynomolgus monkey [20] = test: In vivo inhibition of CYP11B2 in cynomolgus monkey assessed as reduction in ACTH-induced plasma aldosterone AUC at 3 mg/kg, po administered 10 mins prior to ACTH stimulation for 7 days relative to control; type: functional; details: Macaca fascicularis; outline: as §3
Homo sapiens [21] = species on record: Homo sapiens; test: Selectivity index, ratio of IC50 for CYP2C19 (unknown origin) to IC50 for human recombinant CYP11B2
Cynomolgus monkey [22] = test: Effect on ACTH-induced 11-deoxycortisol level in cynomolgus monkey at 0.2 to 3 mg/kg, po administered 10 mins prior to ACTH stimulation for 7 days; type: ADME, organism-based, Macaca fascicularis; details: in vivo; outline: as §3
Homo sapiens [23] = species on record: Homo sapiens; test: Selectivity index, ratio of IC50 for CYP3A4 (unknown origin) to IC50 for human recombinant CYP11B2
Aromatase = target: T3, Aromatase (Homo sapiens, UniProt P11511); test: Inhibition of CYP19 (unknown origin)
T3 sequence (P11511 whole entry): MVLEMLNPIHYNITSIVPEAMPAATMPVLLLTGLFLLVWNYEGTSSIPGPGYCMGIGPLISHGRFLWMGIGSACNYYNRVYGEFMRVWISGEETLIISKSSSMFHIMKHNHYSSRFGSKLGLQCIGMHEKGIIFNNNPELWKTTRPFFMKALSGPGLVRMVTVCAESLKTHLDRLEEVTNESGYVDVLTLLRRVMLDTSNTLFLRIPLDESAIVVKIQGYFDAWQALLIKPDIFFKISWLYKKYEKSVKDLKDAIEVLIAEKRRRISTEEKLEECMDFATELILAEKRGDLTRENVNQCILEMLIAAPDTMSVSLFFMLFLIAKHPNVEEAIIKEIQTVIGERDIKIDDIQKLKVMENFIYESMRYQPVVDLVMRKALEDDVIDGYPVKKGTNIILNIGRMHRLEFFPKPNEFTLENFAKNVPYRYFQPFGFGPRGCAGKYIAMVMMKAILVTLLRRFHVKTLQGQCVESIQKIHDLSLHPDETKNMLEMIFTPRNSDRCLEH

Cynomolgus monkey [24] = test: Effect on ACTH-induced DOC level in cynomolgus monkey at 0.2 to 3 mg/kg, po administered 10 mins prior to ACTH stimulation for 7 days; type: ADME, organism-based, Macaca fascicularis; details: in vivo; outline: as §3
Cynomolgus monkey [25] = test: Effect on ACTH-induced cortisol level in cynomolgus monkey at 0.2 to 3 mg/kg, po administered 10 mins prior to ACTH stimulation for 7 days; type: ADME, organism-based, Macaca fascicularis; details: in vivo; outline: as §3

Fc1cc2nc(-c3cncnc3C3CC3)n(C3CC3)c2cc1F
Ratio IC50 (Homo sapiens [1]): > 58 | IC50 [2]: > 10000 nM | IC50 [3]: 172 nM

N#Cc1ncncc1-c1nc2cc(F)c(F)cc2n1C1CC1
remaining at 65 min, 1 µM [4]: 85% | Ratio IC50 (Homo sapiens [1]): 383 | IC50 [2]: 4990 nM | IC50 [3]: 13 nM

CNc1ncncc1-c1nc2cc(F)c(F)cc2n1C1CC1
Ratio IC50 (Homo sapiens [1]): > 195 | IC50 [2]: 390 nM | IC50 [3]: < 2 nM

Fc1ccc2nc(-c3cncnc3)n(C3CC3)c2c1
Ratio IC50 (Homo sapiens [1]): 136

N#Cc1ccc2nc(-c3cncnc3C(F)(F)F)n(C3CC3)c2n1
remaining at 65 min, 1 µM [4]: 87% | Tmax [5]: 0.5 h | AUC(0-t) at 24 h [6]: 10.1 µM·h | solubility thermodynamic at 24 h [7]: 153 µM (≈ 50.5 µg/mL) | Ratio IC50 (Homo sapiens [1]): 200 | half-life [8]: 5.3 h | IC50 [2]: 4810 nM | Cmax [9]: 1680 nM | IC50 [3]: 24 nM

Fc1ccc2nc(-c3cnccn3)n(C3CC3)c2c1
Ratio IC50 (Homo sapiens [1]): > 18 | IC50 [2]: > 10000 nM | IC50 [3]: 541 nM

CN(C)c1ncncc1-c1nc2cc(F)c(F)cc2n1C1CC1
remaining at 65 min, 1 µM [4]: 6% | Ratio IC50 (Homo sapiens [1]): 159 | IC50 [2]: 4630 nM | IC50 [3]: 29 nM

Fc1cc2nc(-c3cncnc3C(F)F)n(C3CC3)c2cc1F
remaining at 65 min, 1 µM [4]: 106% | Tmax [5]: 1 h | AUC(0-t) at 24 h [6]: 8.8 µM·h | Ratio IC50 (Homo sapiens [1]): 240 | half-life [8]: 15.3 h | IC50 [2]: 4320 nM | Cmax [9]: 620 nM | IC50 [3]: 18 nM

Fc1ccc2nc(-c3cn[nH]c3)n(C3CC3)c2c1
Ratio IC50 (Homo sapiens [1]): 2 | IC50 [2]: 1670 nM | IC50 [3]: 782 nM

Fc1cc2nc(-c3cncnc3)n(C3CC3)c2cc1F
remaining at 65 min, 1 µM [4]: 98% | Ratio IC50 (Homo sapiens [1]): 103 | IC50 [2]: 2270 nM | IC50 [3]: 22 nM

Fc1cc2nc(-c3cncnc3C(F)(F)F)n(C3CC3)c2cc1F
Ratio IC50 (Homo sapiens [10]): > 1000 | remaining at 65 min, 1 µM [4]: 99% | Ratio IC50 (Homo sapiens [11]): 250 | Ratio IC50 (Homo sapiens [12]): > 1000 | Tmax [5]: 2 h | fraction unbound at 6 h [13]: 0.16 | AUC(0-t) at 24 h [6]: 7.8 µM·h | Ratio IC50 (Homo sapiens [14]): > 1000 | solubility thermodynamic at 24 h [7]: 9 µM (≈ 3.06 µg/mL) | Ratio IC50 (Homo sapiens [1]): 190 | IC50 [15]: 8850 nM | inhibition in vivo at 1 mg/kg (Cynomolgus monkey [16]): 88% | Ratio IC50 (Macaca fascicularis): 702 | inhibition (Cynomolgus monkey [17]): Dose-dependent effect | IC50 [18]: 13 nM | inhibition in vivo at 0.2 mg/kg (Cynomolgus monkey [19]): 68% | inhibition in vivo at 3 mg/kg (Cynomolgus monkey [20]): 93% | half-life [8]: 30 h | IC50 [2]: 4770 nM | Ratio IC50 (Homo sapiens [21]): > 1000 | Cmax [9]: 410 nM | Activity (Cynomolgus monkey [22]): Non-Toxic | Ratio IC50 (Homo sapiens [23]): > 1000 | IC50 (Aromatase): 6440 nM | Activity (Cynomolgus monkey [24]): Non-Toxic | Activity (Cynomolgus monkey [25]): Non-Toxic | IC50 [3]: 25 nM

Fc1ccc2nc(-c3cncs3)n(C3CC3)c2c1
Ratio IC50 (Homo sapiens [1]): 73 | IC50 [2]: 4520 nM | IC50 [3]: 62 nM
